In data set [1] the test system is Mus musculus. Put plainly: Neurotoxicity in mouse assessed as inability to maintain equilibrium on rod at 100 mg/kg, po after 4 hrs by rotarod test relative to control. Particulars: in vivo. Also on record: dose 100 mg/kg, route oral. The data set is classed as toxicity, organism-based. In outline: (§1)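 Mice pre-trained on accelerating rotorod (10 rpm, rod diameter 3.2 cm), then dosed orally at 100 mg/kg. Neurotoxicity is failure to keep equilibrium on the rod for at least 1 min in each of three trials, checked at 0.5, 1, 2 and 4 h. Reported as animals showing neurotoxicity per number tested (n = 4); phenytoin standard.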
(In general: Falling from the rotarod earlier than controls is read as motor impairment.)

Data set [2] concerns Mus musculus. The data set is described as follows: Neurotoxicity in mouse assessed as inability to maintain equilibrium on rod at 100 mg/kg, po after 1 hr by rotarod test relative to control. The data set is classed as toxicity, organism-based. Also on record: dose 100 mg/kg, route oral. Particulars: in vivo. A digest of the protocol:
as §1

For data set [3], the system named is Mus musculus. The data set is described as follows: Neurotoxicity in mouse assessed as inability to maintain equilibrium on rod at 100 mg/kg, po after 2 hrs by rotarod test relative to control. The data set is classed as toxicity, organism-based. Also on record: dose 100 mg/kg, route oral. To be noted: in vivo. In outline:
as §1

Data set [4] has as its system Mus musculus. Put plainly: Neurotoxicity in mouse assessed as inability to maintain equilibrium on rod at 100 mg/kg, po after 0.5 hrs by rotarod test relative to control. The data set is classed as toxicity, organism-based. Also on record: dose 100 mg/kg, route oral. To be noted: in vivo. A digest of the protocol: as §1
Data set [5] deals with Rattus norvegicus. Put plainly: Anticonvulsant activity in Wistar rat assessed as protection against maximal electroshock-induced seizure at 100 mg/kg, po administered 30 mins prior to test relative to control. The data set is classed as functional. In outline:
(§2)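 Male Wistar rats, n = 6 per group; 100 mg/kg given orally as solution in 1% sodium carboxymethyl cellulose, 30 min before maximal electroshock; observed 2 min. E/F is extension phase (s)/flexion phase (s). % protection = (control − test)/control × 100 against vehicle control; phenytoin 100 mg/kg reference; mean values.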

The test system of data set [6] is Rattus norvegicus. The data set is described as follows: Anticonvulsant activity in Wistar rat maximal electroshock seizure model assessed as decrease in ratio of extension phase and flexion phase at 100 mg/kg, po administered 30 mins prior to test. The data set is classed as functional. A digest of the protocol:
as §2
In general terms: Protection in the maximal electroshock model is a classic sign of anticonvulsant action.

On to `COc1ccc(-c2nnc(N3CCN(S(=O)(=O)c4ccc(Br)c(C)c4)CC3)o2)cc1`, for which the Activity stood at 0% in data set [1]; 0% in data set [2]; 0% in data set [3]; 0% in data set [4]; 52.42% in data set [5]. In data set [6], the Ratio is reported as 6.29.

Take `COc1ccc(-c2nnc(N3CCN(S(=O)(=O)c4ccc(-c5ccccc5)cc4)CC3)o2)cc1`: the Activity in data set [1] amounted to 0%; in data set [2], 0%; in data set [3], 0%; in data set [4], 0%; in data set [5] it was 23.34%. Further, the Ratio in data set [6] is 7.11.

As to `COc1ccc(-c2nnc(N3CCN(S(=O)(=O)c4ccc(C#N)cc4)CC3)o2)cc1`, the Activity in data set [1] came to 0%; in data set [2], 0%; in data set [3], 0%; in data set [4], 0%; in data set [5], 42.4%. Also, the Ratio in data set [6] turned out to be 6.34.

Take `COc1ccc(-c2nnc(N3CCN(S(=O)(=O)c4ccc(C(F)(F)F)cc4[N+](=O)[O-])CC3)o2)cc1`: the Activity in data set [5] turned out to be 77.64%. In addition, the Ratio in data set [6] was determined as 1.91.

As to `COc1ccc(-c2nnc(N3CCN(S(=O)(=O)c4ccc(Oc5ccccc5)cc4)CC3)o2)cc1`, the Activity is on record as 0% in data set [1]; 0% in data set [2]; 0% in data set [3]; 0% in data set [4]; 74.31% in data set [5]. The Ratio in data set [6] is on record as 1.96.

Consider `COc1ccc(-c2nnc(N3CCN(S(=O)(=O)c4cc(Cl)sc4Cl)CC3)o2)cc1`, for which the Activity came out at 0% in data set [1]; 0% in data set [2]; 0% in data set [3]; 0% in data set [4]; 73.47% in data set [5]. In data set [6], the Ratio came out at 2.11.

`COc1ccc(-c2nnc(N3CCN(S(=O)(=O)c4ccc5ccccc5c4)CC3)o2)cc1`: the Activity in data set [1] is recorded as 25%; in data set [2] it was 0%; in data set [3], 25%; in data set [4], 0%; in data set [5] it was 31.54%. Moreover, in data set [6], the Ratio is recorded as 6.96.

As for `COc1ccc(-c2nnc(N3CCN(S(=O)(=O)c4c(C)noc4C)CC3)o2)cc1`, the Activity in data set [1] is reported as 0%; in data set [2], 0%; in data set [3], 0%; in data set [4], 0%; in data set [5], 71.25%. Also, the Ratio in data set [6] came out at 2.34.

For the compound `COc1ccc(-c2nnc(N3CCN(S(=O)(=O)c4ccc(C(C)(C)C)cc4)CC3)o2)cc1`, the Activity in data set [1] was determined as 0%; in data set [2], 0%; in data set [3], 0%; in data set [4], 0%; in data set [5] it was 17.32%. Besides, the Ratio in data set [6] is given as 7.64.

Regarding `COc1ccc(-c2nnc(N3CCN(S(=O)(=O)c4ccccc4[N+](=O)[O-])CC3)o2)cc1`, the Activity in data set [1] worked out at 0%; in data set [2] it was 0%; in data set [3], 0%; in data set [4] it was 0%; in data set [5], 59.64%. Moreover, the Ratio in data set [6] was found to be 5.49.

Turning to `COc1ccc(-c2nnc(N3CCN(S(=O)(=O)c4cccc(C(F)(F)F)c4)CC3)o2)cc1`, the Activity in data set [1] is 0%; in data set [2] it was 0%; in data set [3], 0%; in data set [4], 0%; in data set [5], 53.01%. Moreover, the Ratio in data set [6] is reported as 6.11.

As for `COc1ccc(-c2nnc(N3CCN(S(C)(=O)=O)CC3)o2)cc1`, the Activity turned out to be 25% in data set [1]; 0% in data set [2]; 25% in data set [3]; 0% in data set [4]; 10.63% in data set [5]. Further, in data set [6], the Ratio is reported as 8.15.

As for `COc1ccc(-c2nnc(N3CCN(S(=O)(=O)c4ccc(C)cc4)CC3)o2)cc1`, the Activity in data set [1] was 25%; in data set [2], 0%; in data set [3], 25%; in data set [4], 0%; in data set [5], 17.03%. Besides, in data set [6], the Ratio amounted to 7.68.

`COc1ccc(-c2nnc(N3CCN(S(=O)(=O)c4ccc(Br)cc4)CC3)o2)cc1`: the Activity in data set [1] stood at 0%; in data set [2], 0%; in data set [3] it was 0%; in data set [4] it was 0%; in data set [5], 50.79%. Moreover, the Ratio in data set [6] turned out to be 6.51.

Take `COc1ccc(-c2nnc(N3CCN(S(=O)(=O)c4ccc(I)cc4)CC3)o2)cc1`: the Activity in data set [1] turned out to be 0%; in data set [2] it was 0%; in data set [3] it was 0%; in data set [4], 0%; in data set [5] it was 50.43%. For the same compound, the Ratio in data set [6] turned out to be 6.57.

With `O=C1NC(=O)C(c2ccccc2)(c2ccccc2)N1` [PHENYTOIN], the Activity is listed as 0% in data set [1]; 0% in data set [2]; 0% in data set [3]; 0% in data set [4]; 75.88% in data set [5]. The Ratio in data set [6] was determined as 1.98.

Source of the values: ChEMBL document CHEMBL2401686, “Synthesis of novel 1-[5-(4-methoxy-phenyl)-[1,3,4]oxadiazol-2-yl]-piperazine derivatives and evaluation of their in vivo anticonvulsant activity” (Eur J Med Chem, 2013).
